# Reference: PubChem BioAssay
# Active and inactive are the calls of the source.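 How the source made its calls, unless noted: active means NADPH fluorescence slope more negative than the mean of all samples by about 3 SD, 99.7% confidence; inactive means the rest.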
# What was measured:
# [1] = inhibitors of TNFa-induced NFkB p65 translocation, primary screen, imaging, HUVEC, MLSMR starter and 10KST1 sets (AID 438;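 active means inhibition above 20% together with a positive visual image hit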;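 further: compound added about 3h40 before a 20 min TNFalpha stimulation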;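 on inhibition: signal is the nuclear over cytoplasmic p65 intensity ratio per well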); conditions: HUVEC TNFa-induced p65 nuclear translocation; cell count: measured here: nuclei count (cytotoxicity indicator), at 2.08 µM; inhibition: at 2 µM, stronger effect = higher value, 0% TNFa-plus-vehicle, 100% no-TNFa wells
# [2] = inhibitors of E-selectin induction by TNFa, primary screen, imaging, HUVEC, immunofluorescence, MLSMR starter and 10KST1 sets (AID 487;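 active means visually confirmed hit in the image check and inhibition above 20%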;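 on inhibition: signal is fraction of cell area covered by stained E-selectin grains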;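 on nuclei count: 100% = median nuclei count of all wells on the same plate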); conditions: HUVEC TNFalpha-induced E-selectin immunofluorescence imaging, at 2 µM; inhibition: stronger effect = higher value; nuclei count: measured here: cell number, toxicity
# [3] = DUSP6 inhibitors restoring Erk phosphorylation by chemical complementation, primary imaging in DUSP6-transfected HeLa (AID 609;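 active means compounds giving at least 50% inhibition in the cell-based MKP-3 phosphatase rescue imaging test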;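 on inhibition: phospho-Erk level distribution per well compared with pooled transfected vehicle control wells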); conditions: HeLa MKP-3 transfected, phospho-Erk imaging KS statistic, at 10 µM, cells stimulated with TPA for 15 min
# [4] = molecular target: Dual specificity protein phosphatase 6 (Homo sapiens) (UniProt Q16828); experiment: as above; conditions: HeLa MKP-3 transfected, phospho-Erk imaging KS statistic; at 10 µM; stronger effect = higher value; cells stimulated with TPA for 15 min
# [5] = molecular target: Voltage-gated potassium channel subunit beta-2 (Rattus norvegicus) (UniProt P62483); experiment: KvBeta enzyme negative modulators, primary screen, biochemical, NADPH fluorescence (AID 622;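 active means fluorescence slope higher than the sample average by over 3 SD, cut at about -0.22 in these data, passing the limit was not always enough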;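 further: slope of raw intensity against log time taken from 70 to 1610 s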); conditions: recombinant KvBeta, 4-cyanobenzaldehyde reduction, at 10 µM, stronger effect = higher value
# [6] = molecular target: Voltage-gated potassium channel subunit beta-2 (Rattus norvegicus) (UniProt P62483); experiment: KvBeta positive modulators, primary screen, biochemical, NADPH fluorescence (AID 623); conditions: Recombinant KvBeta, NADPH fluorescence decrease slope, 10 min; at 10 µM; stronger effect = lower value;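 further: fluorescence intensity change per second fitted from 20 to 320 s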
# [7] = molecular target: Alpha-2C adrenergic receptor (Homo sapiens) (UniProt P18825); experiment: modulators of alpha2C/GIRK thallium flux, primary screen, cell-based, HEK293 alpha2C/GIRK1/2 (AID 624;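 active means fluorescence slope after compound addition differing from the mean of all screened samples at 99.7% confidence, in either direction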;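 further: slope of fluorescence ratio to pre-addition baseline per second over 15 to 24 s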); conditions: thallium flux BTC fluorescence, at 10 µM, actives lie on both sides
# [8] = inhibitors of larval lipid processing in zebrafish, primary screen, whole organism, PED6 fluorescence, gall bladder and intestine (AID 686;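 active means a full or partial loss of lipid-probe fluorescence in the fish gall bladder, intestine or both, judged by eye; inactive means no fluorescence loss, or compound toxic to the fish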;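 further: larvae 5 to 7 days old with five fish per well; signal comes from phospholipase A2 cleavage of quenched PED6 carried via bile; overnight exposure to compound and PED6 before scoring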); conditions: Zebrafish larvae PED6 lipid processing, fluorescence scoring; screened at 20 µM (by protocol)
# Method in brief: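 Also added: quenched phospholipase substrate PED6, 100 nM final, ingested by larvae; System: zebrafish larvae, 5-7 d; Quantity: 5 larvae per well; Compound: 20 µM single dose; Schedule: overnight compound and PED6 incubation; Read-out: visual per-well fluorescence inhibition score; Measured by: By-eye fluorescence microscopy; Medium: E3.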
# [9] = inhibitors of Chlamydomonas gravitaxis, primary screen, whole organism, Chlamydomonas reinhardtii, WT vs cilia-less mutant, absorbance, 96-well (AID 463189;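 active means inhibition at or above 50% relative to wild type and mutant plate controls; inactive means inhibition below 50%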;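 further: 0% = wild type cc124 cells in DMSO and 100% = ciliumless bld1 mutant cells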); conditions: OD600 absorbance, 2 days, at 10 µM, stronger effect = higher value
# [10] = measured here: cell density z-score
# [11] = measured here: nuclear c-Myc green intensity z-score
# [12] = measured here: nuclear pErk red intensity z-score, stronger effect = higher value
# Sequence of Voltage-gated potassium channel subunit beta-2 (Rattus norvegicus) (P62483 whole entry, looked up): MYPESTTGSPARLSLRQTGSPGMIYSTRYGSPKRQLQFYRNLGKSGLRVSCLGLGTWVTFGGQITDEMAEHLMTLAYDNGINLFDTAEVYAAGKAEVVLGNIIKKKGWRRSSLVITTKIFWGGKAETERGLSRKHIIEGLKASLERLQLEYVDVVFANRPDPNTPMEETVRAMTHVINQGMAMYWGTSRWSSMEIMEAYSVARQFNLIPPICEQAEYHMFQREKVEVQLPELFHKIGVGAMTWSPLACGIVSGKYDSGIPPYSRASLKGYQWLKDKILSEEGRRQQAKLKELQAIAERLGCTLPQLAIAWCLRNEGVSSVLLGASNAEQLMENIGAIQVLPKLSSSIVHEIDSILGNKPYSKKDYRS
# Sequence of Alpha-2C adrenergic receptor (Homo sapiens) (P18825 whole entry, looked up): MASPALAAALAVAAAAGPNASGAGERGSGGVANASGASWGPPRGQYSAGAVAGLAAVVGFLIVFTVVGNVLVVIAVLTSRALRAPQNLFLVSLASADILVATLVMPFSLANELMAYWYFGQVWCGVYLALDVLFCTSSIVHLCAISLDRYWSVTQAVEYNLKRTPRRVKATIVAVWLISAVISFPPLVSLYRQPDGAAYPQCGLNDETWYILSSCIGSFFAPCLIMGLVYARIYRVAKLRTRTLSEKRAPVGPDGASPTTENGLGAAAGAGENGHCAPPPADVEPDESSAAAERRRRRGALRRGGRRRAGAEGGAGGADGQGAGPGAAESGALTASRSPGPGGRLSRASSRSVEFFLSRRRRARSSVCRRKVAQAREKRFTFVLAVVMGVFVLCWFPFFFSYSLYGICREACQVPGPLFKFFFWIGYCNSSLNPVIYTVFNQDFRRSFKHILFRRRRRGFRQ
# Sequence of Dual specificity protein phosphatase 6 (Homo sapiens) (Q16828 whole entry, looked up): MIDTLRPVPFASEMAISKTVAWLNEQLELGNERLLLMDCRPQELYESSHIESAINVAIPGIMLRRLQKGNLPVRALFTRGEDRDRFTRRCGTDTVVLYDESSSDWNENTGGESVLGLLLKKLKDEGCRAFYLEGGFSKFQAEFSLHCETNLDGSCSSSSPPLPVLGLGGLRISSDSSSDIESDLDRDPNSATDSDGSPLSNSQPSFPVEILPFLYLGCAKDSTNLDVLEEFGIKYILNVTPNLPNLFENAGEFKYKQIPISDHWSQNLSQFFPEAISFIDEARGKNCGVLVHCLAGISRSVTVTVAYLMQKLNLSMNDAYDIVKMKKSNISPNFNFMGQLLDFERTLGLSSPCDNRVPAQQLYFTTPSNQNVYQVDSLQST
SMILES,cell count [1],inhibition [1],inhibition [2],nuclei count [2],"z-score [3, 10]","z-score [3, 11]","z-score [3, 12]",inhibition [4],fluorescence slope [5],NADPH fluorescence slope [6],slope [7],outcome [8],inhibition [9]
COCCOCCOCCC(=O)NC1CC2CCC1(C)C2(C)C (stereo not given),580,-10.5% (inactive),32.9% (inactive),158%,0.451,-0.414,-0.476,6.51% (inactive),-0.459 (inactive),-1.1e-05 (inactive),0.00758 (inactive),inactive,13.6% (inactive)
c1coc(CNc2ncnc3ccccc23)c1,553,-2.6% (inactive),2.7% (inactive),155%,0.847,-1.11,1.51,14% (inactive),-0.479 (inactive),-0.000192 (inactive),0.00559 (inactive),inactive; toxic,12.9% (inactive)
C=CCOc1nc2c(c(=O)n(C)c(=O)n2C)n1Cc1ccc(Cl)cc1Cl,555,1.8% (inactive),-31.1% (inactive),103%,-0.56,-0.295,0.979,-6.48% (inactive),-0.591 (inactive),-4.9e-05 (inactive),0.00522 (inactive),inactive,4.68% (inactive)
CCOCCN(C(=O)COC)c1cccc(OC)c1,368,4.6% (inactive),19.2% (inactive),124%,0.00474,0.972,0.0482,-5.62% (inactive),-0.321 (inactive),1.5e-05 (inactive),0.00531 (inactive),inactive,-16.2% (inactive)
C=CCn1c(=S)[nH]c2ccccc2c1=O,649,1.8% (inactive),-30.6% (inactive),130%,-0.515,0.859,0.00467,5.57% (inactive),-0.46 (inactive),-0.000371 (inactive),0.00865 (inactive),inactive,-14.1% (inactive)
COc1ccc(CCCNC(=O)CC#N)cc1OC,652,-3.9% (inactive),-14.5% (inactive),185%,-0.133,0.521,-0.241,17% (inactive),-0.512 (inactive),-4.5e-05 (inactive),0.00537 (inactive),inactive,10.9% (inactive)
CCCCCCc1cc2cc(-c3nnc(-c4ccccc4O)o3)c(=O)oc2cc1O,473,-2.3% (inactive),-99.6% (inactive),122%,-0.061,1.83,-1.3,-7.79% (inactive),-0.274 (inactive),5.9e-06 (inactive),0.0685 (active),inactive,13.3% (inactive)
CCCOc1cc(CN2CCCCC2)cc(C(C)=O)c1,662,-7.2% (inactive),-40.5% (inactive),182%,0.934,-0.767,0.549,15.1% (inactive),-0.493 (inactive),-6.5e-05 (inactive),0.00496 (inactive),inactive,3.11% (inactive)
CCCCOC(=O)C(C)c1c(C)[nH]c(=S)[nH]c1=O (stereo not given),479,-1.2% (inactive),-142% (inactive),138%,0.126,0.523,-0.0829,-3.5% (inactive),-0.505 (inactive),-3.9e-05 (inactive),0.00553 (inactive),inactive,11.1% (inactive)
N#Cc1nc(-c2ccc(Cl)cc2)oc1N1CCCCC1,424,-5.8% (inactive),-41.2% (inactive),138%,-0.0904,-0.228,0.966,9.61% (inactive),-0.394 (inactive),-1.7e-05 (inactive),0.00666 (inactive),inactive,20% (inactive)
Cn1c(=O)cc(NCc2ccccc2)[nH]c1=O,451,-5.5% (inactive),-114% (inactive),164%,1.39,-0.42,-0.956,-0.624% (inactive),-0.333 (inactive),5.7e-06 (inactive),0.00621 (inactive),inactive,-4.62% (inactive)
CN1C(=O)N(c2ccccc2)C(Nc2nncs2)C1(C)C (stereo not given),438,3.5% (inactive),-58.9% (inactive),167%,-0.342,0.524,0.181,-2.29% (inactive),-0.341 (inactive),-2.5e-05 (inactive),0.00481 (inactive),inactive,1.2% (inactive)
COc1ccc(-c2cc(=O)[nH]c(=O)[nH]2)cc1,636,-16% (inactive),-269% (inactive),186%,-0.456,0.584,0.91,3.66% (inactive),-0.466 (inactive),-0.000273 (inactive),0.00552 (inactive),inactive,-6.46% (inactive)
Cc1[nH]c(=O)[nH]c(=O)c1S(=O)(=O)N1CCCC1,473,-7.5% (inactive),-107% (inactive),116%,-1.16,0.0534,0.397,-3.98% (inactive),-0.476 (inactive),-0.000255 (inactive),0.00533 (inactive),inactive,-0.601% (inactive)
Nc1ncnc2nc(SCc3ccccc3)[nH]c12,352,2.1% (inactive),-52.6% (inactive),152%,-0.893,1.92,0.814,-7.01% (inactive),-0.432 (inactive),-0.00013 (inactive),0.00504 (inactive),inactive,8.96% (inactive)
CCN(CC)CCN1C(=O)C(=O)/C(=C(/O)c2ccc(F)cc2)C1c1ccncc1 (stereo not given),519,-13.3% (inactive),-36.8% (inactive),110%,0.315,0.605,-0.561,-11.5% (inactive),-0.542 (inactive),-1e-05 (inactive),0.00505 (inactive),inactive,-7.51% (inactive)
CCOC(=O)CC(=O)CSc1nc(N)c(C#N)c(-c2ccc(Cl)cc2)c1C#N,405,-9.9% (inactive),-43.1% (inactive),99.2%,1.08,-0.959,-2.04,-6.48% (inactive),-0.318 (inactive),1.7e-05 (inactive),0.00603 (inactive),inactive,-7.76% (inactive)
CN(C)c1nc2n(c(=O)n1)C(C#N)CS2 (stereo not given),364,-3.1% (inactive),-192% (inactive),105%,0.947,-1.21,-1.65,13.2% (inactive),-0.438 (inactive),-5.8e-06 (inactive),0.00693 (inactive),inactive,-3.08% (inactive)
CC1(C)Cc2c(sc3c4nnnn4c4nnnn4c23)CO1,634,-12.5% (inactive),-30.9% (inactive),164%,0.452,0.0526,0.417,20.8% (inactive),-0.493 (inactive),-9.6e-05 (inactive),0.0051 (inactive),inactive,27.1% (inactive)
N#Cc1c(NC(=O)CCC(=O)O)sc2c1CCCC2,715,-11.6% (inactive),-10.3% (inactive),186%,-1.16,1.41,-1.22,-7.28% (inactive),-0.388 (inactive),-5e-05 (inactive),0.00575 (inactive),inactive,-7.91% (inactive)
